Measurements gathered from unrelated publications.
Protocols differ between the studies behind these lines.
Cell line: HOP-62
Effect on: cell growth or viability

| SMILES | method | concentration | time | quantity | value |
| --- | --- | --- | --- | --- | --- |
| COc1cccc(Oc2ccccc2NC(=O)CNC(=O)c2cccc3ccccc23)c1 | SRB | – | 48 h | GI50 | 0.302 µM |
| COc1ccc(C(=O)/C=C/c2cccc3ccccc23)cc1S(N)(=O)=O | SRB | 10 µM | – | inhibition | 82% |
| COc1ccc(-c2ccc(-c3ccc(C(=N)N)nc3)s2)cc1 | SRB | – | – | GI50 | 1.8 µM |
| COc1cccc2c1C(=O)c1c(O)c3c(c(O)c1C2=O)C[C@@](O)(C(=O)CO)C[C@@H]3O[C@H]1C[C@H](N)[C@H](O)[C@H](C)O1 | SRB | 10 µg/mL | 48 h | inhibition | 98.9% |
| O=C1NCCc2[nH]c(-c3ccncc3)cc21 | – | – | – | IC50 | 9.94 µM |
| CCCc1n(Cc2ccc3ccccc3n2)cc[n+]1Cc1ccc2ccccc2n1 | SRB | – | – | TGI | 19.4 µM |
| COc1ccc(C(=O)/C=C/c2c(F)cccc2Cl)cc1S(N)(=O)=O | SRB | – | 48 h | GI50 | 3 µM |
| COc1ccc(-c2ccc(-c3ccc(C(=N)N)nc3)s2)cc1Cl | SRB | – | – | GI50 | 1.9 µM |
| c1ccc2cc(Cn3cc[n+](Cc4ccc5ccccc5c4)c3)ccc2c1 | SRB | – | – | TGI | 17 µM |
| O=C1NC(=NCc2cccs2)S/C1=C\c1ccc2ncccc2c1 | – | – | – | IC50 | > 10 µM |
| CCCCc1n(Cc2ccc3ccccc3n2)cc[n+]1Cc1ccc2ccccc2n1 | SRB | – | – | TGI | 12 µM |
| O=C1Nc2ccccc2C1=NNc1nnc2n1N=C(c1ccccc1)CS2 | SRB | 10 µM | – | inhibition | 54% |
